SENP1 FRET inh: inhibitors of human SENP1 SUMO protease catalytic domain. recombinant SENP1 catalytic domain, CyPet-SUMO1-YPet FRET cleavage. 360,000 compounds, 0.21% hits. inhibition, % at 10 µM;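 active = inhibition at least 30% at 10 µM, raw YFP signal under a set limit, fluorescence ratio 0.5 to 1.5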
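Compound: 10 µM single point, 0.5% DMSO; Test system: hSENP1 catalytic domain, recombinant; Timing: 50 min reaction at room temperature; Technique: FRET, CFP and YFP emission; Control set: no-enzyme wells low, DMSO-plus-enzyme wells high control.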
CTSL1 counter: blocks F. hepatica cathepsin L1 in PFM18AAP counter-screen; recombinant F. hepatica cathepsin L1, Z-Leu-Arg-MCA fluorescence; inhibition, % at 5.96 µM; 300,000 compounds, 0.49% hits;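 active = inhibition above the mean of all tested compounds plus 3 SD, set per screening campaign, cut at about 17% in these data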
FXN GAA850 act: frataxin GAA850 promoter activation; activation, % at 6 µM; HEK293 lucGAA850 FXN promoter luciferase reporter, 24 h; percent of 10 µM SAHA response; AID 540364; 360,000 compounds, 0.56% hits;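 active = activation above the average of all compounds screened plus 3 SD, cutoff fixed separately per campaign, cut at about 7.5% in these data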
PfM18AAP inh: blocks P. falciparum M18 aspartyl aminopeptidase. recombinant PfM18AAP, H-Glu-NHMec fluorogenic cleavage. inhibition, % at 7.35 µM. 290,000 compounds, 1.2% hits. AID 1822;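 active = inhibition above the campaign mean inhibition over all tested compounds plus 3 SD, cut at about 28% in these data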
AHR act: activates the human aryl hydrocarbon receptor; P35869; AHR-responsive luciferase reporter cells, luminescence; activation, % at 5 µM; 320,000 compounds, 2.5% hits; in the data active = activation above about 47%
Target sequence (P35869 whole entry, looked up): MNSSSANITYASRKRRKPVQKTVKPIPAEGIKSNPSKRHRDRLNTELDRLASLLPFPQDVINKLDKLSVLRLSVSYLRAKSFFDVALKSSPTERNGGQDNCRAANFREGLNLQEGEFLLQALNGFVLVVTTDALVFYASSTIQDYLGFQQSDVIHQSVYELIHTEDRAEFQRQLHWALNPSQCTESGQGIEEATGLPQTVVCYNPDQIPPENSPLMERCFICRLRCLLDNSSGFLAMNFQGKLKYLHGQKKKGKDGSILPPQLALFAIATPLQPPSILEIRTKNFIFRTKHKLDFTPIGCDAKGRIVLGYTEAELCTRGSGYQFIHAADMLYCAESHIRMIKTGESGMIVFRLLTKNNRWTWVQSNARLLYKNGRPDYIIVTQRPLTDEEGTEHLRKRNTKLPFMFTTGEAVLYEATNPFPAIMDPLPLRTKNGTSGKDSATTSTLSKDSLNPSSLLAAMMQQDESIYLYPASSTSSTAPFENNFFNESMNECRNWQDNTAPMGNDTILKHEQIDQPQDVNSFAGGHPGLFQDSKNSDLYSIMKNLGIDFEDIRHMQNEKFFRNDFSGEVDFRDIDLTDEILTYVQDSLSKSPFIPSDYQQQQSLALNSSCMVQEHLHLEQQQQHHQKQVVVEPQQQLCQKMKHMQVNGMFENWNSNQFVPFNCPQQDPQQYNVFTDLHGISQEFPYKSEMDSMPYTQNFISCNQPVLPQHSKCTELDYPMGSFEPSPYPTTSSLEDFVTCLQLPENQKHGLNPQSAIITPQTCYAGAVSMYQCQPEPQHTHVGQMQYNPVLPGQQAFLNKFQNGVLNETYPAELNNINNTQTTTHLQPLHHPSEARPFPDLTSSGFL
HDAC3 inh: inhibitors of human histone deacetylase 3; O15379; recombinant HDAC3, fluorogenic peptide/trypsin coupled, fluorescence; inhibition, % at 8.3 µM; 320,000 compounds, 0.15% hits; AID 2718; in the data active = inhibition above about 26%, passing the limit was not always enough; inconclusive = no clear call, values can overlap the other calls
GAA30 FXN cntr: GAA30 FXN promoter activation counter-screen; activation, % at 6 µM; shares compounds with FXN GAA850 act; HEK293 lucGAA30 FXN promoter luciferase, 24 h; DMSO = 0%, 5 µM ipriflavone = 100%; 1,900 compounds, 66% hits;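 active = mean activation above the mean of solvent-only control wells plus 3 SD, cut at about 22% in these data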;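 also: counterscreen of GAA850 promoter hits where activity marks nonselective or luminescence artifacts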
GAA850 confirm: confirmation of GAA850 frataxin (FXN) promoter activators; shares compounds with FXN GAA850 act; HEK293 lucGAA850 FXN promoter luciferase reporter, 24 h; 100% = activation by SAHA; activation, % at 6 µM; 1,900 compounds, 86% hits;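 active = mean activation above a set limit taken from the primary screen, cut at about 8% in these data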
Hits are given with their value; . = inactive; ? = inconclusive; / = no result given. Most compounds without a hit are left out; they make up all but 4.2% or so of the library.

SMILES	SENP1 FRET inh	CTSL1 counter	FXN GAA850 act	PfM18AAP inh	AHR act	HDAC3 inh	GAA30 FXN cntr	GAA850 confirm
CCN(CC(=O)Nc1ccc(NC(C)=O)cc1)C(=O)c1cc(S(=O)(=O)N2CCCCCC2)ccc1OC	.	.	.	/	.	.	/	/
Cc1oc(-c2ccc(Cl)cc2)nc1CS(=O)CC(=O)NCc1ccc2c(c1)OCO2 (centres undefined)	.	.	.	.	.	.	/	/
CC(NC(=O)/C(C#N)=C/c1ccc([N+](=O)[O-])o1)c1ccccc1 (centres undefined)	.	.	10	.	.	.	.	8.5
O=C1[C@H]2[C@@H](c3ccc(F)cc3)N3C(=O)N(c4cccc(F)c4)C(=O)[C@@]3(Cc3ccccc3)[C@H]2C(=O)N1C1CCCCC1	.	.	11	/	.	.	28	14
O=C(Oc1c(CN2CCOCC2)cc(Cl)c2cccnc12)c1ccccc1	.	.	.	.	.	.	/	/
CCc1ccc2c(c1)C(c1cccs1)=NNC(c1cccnc1)=N2	.	.	.	.	.	.	/	/
COC(=O)C1=C(O)/C(=C\c2ccc(OCC(=O)Nc3ccccc3OC)cc2)N=C1C	.	.	.	.	.	.	/	/
O=C(Nc1ccccc1Cl)c1ccccc1CC(O)(c1ccccc1)c1ccccc1	.	/	14	/	/	/	.	12
C/C=C/Cn1c(SC)nc2c1c(=O)[nH]c(=O)n2C	.	.	.	.	.	.	/	/
CCOC(=O)c1ccccc1NC(=O)Nc1ccc(OC)c(OC)c1	.	.	9.6	.	.	.	.	10
CCOc1ccc(C2NC(=O)c3ccccc3O2)cc1 (centres undefined)	.	.	.	.	.	.	/	/
Cc1ccccc1-c1ccc(C(=O)Nc2cccc(F)c2)o1	.	.	7.7	.	.	.	57	17
O=C(NCCc1ccc(Cl)cc1)C1CCC(CNc2c(N3CCCCC3)c(=O)c2=O)CC1 (centres undefined)	.	.	16	.	.	.	28	.
CCOCCCNC(=O)/C(C#N)=C/c1ccc([N+](=O)[O-])o1	.	.	11	.	.	.	.	.
O=C1NC[C@H](CCCCN2CCN(CCc3ccc(O)cc3)C(=O)C2=O)N(CCc2ccc(O)cc2)C1=O	.	/	/	/	/	/	/	/
Cc1cccc2cc(CNCc3ccccc3)c(Cl)nc12	.	.	.	.	.	.	/	/
CN1CCN(S(=O)(=O)c2ccc(F)cc2)CC1	.	/	.	/	/	/	/	/
CC(C)CCOP(=O)(c1ccc(N(C)C)cc1)C(O)c1c(Cl)cccc1Cl (centres undefined)	.	.	19.7	.	.	.	26.1	13.5
CCCCSc1nc2c([nH]1)c(=S)n(C)c(=O)n2C	.	/	19.2	/	/	/	.	15.1
O=C(/C=C/c1cc([N+](=O)[O-])ccc1OC(F)F)Nc1cccc2ccccc12	.	.	.	.	.	.	/	/
Fc1ccc(-c2cn3cc(C(F)(F)F)cc(Cl)c3n2)cc1	.	.	8.8	.	.	.	97.4	35.0
CNC(=O)C[C@H]1C(=O)N(C2CCCCC2)C[C@@H]1c1ccc(Br)cc1	.	/	.	/	/	/	/	/
O=C(Nc1ncc(Cc2cccc(Cl)c2)s1)C1CCCO1 (centres undefined)	.	.	8.2	.	.	.	87	28
C/C(=N\NC(=O)c1cc(C)nc2ccccc12)c1ccco1	.	.	.	.	.	.	/	/
C/C=C/Cn1c(SCc2ccc(Cl)cc2)nc2c1c(=O)[nH]c(=O)n2C	.	.	11	.	.	.	.	17
SMILES	SENP1 FRET inh	CTSL1 counter	FXN GAA850 act	PfM18AAP inh	AHR act	HDAC3 inh	GAA30 FXN cntr	GAA850 confirm
COc1ccc(-c2cn3cccc(C)c3n2)cc1Br	.	.	8.4	.	.	.	120	37
c1cnc(SCCOc2ccc3c(c2)CCC3)nc1	.	.	8.2	.	.	.	101	38
COc1ccccc1CN(Cc1cc2c(C)ccc(C)c2[nH]c1=O)Cc1nnnn1Cc1ccco1	.	.	8.8	.	.	.	.	11
O=C(Nc1ccc(Cl)c(Cl)c1)C1=Cc2ccccc2OC1	.	.	9.1	.	.	.	86	34
Cc1ccc(CNc2ccc(N3CCOCC3)cc2)cc1	.	.	.	.	.	.	/	/
C=CCOn1c(=O)c(-c2ccc(Cl)cc2)[n+]([O-])c2ccccc21	.	/	.	.	/	/	/	/
CSc1nc(-c2ccccc2)nc(N2CCCC2)c1C(C)=O	.	.	.	.	.	.	/	/
Cc1cccc(N2C(=O)N3[C@H](c4ccc(Br)cc4)[C@@H]4C(=O)N(C(C)(C)C)C(=O)[C@@H]4[C@]3(Cc3ccc(Cl)cc3)C2=O)c1	.	.	10	.	.	.	.	17
CC(=O)c1c(C)[nH]c(C(=O)Nc2cc(S(=O)(=O)N3CCCCC3)ccc2C)c1C	.	/	.	/	.	.	/	/
COc1ccc(CN2C[C@@H](CO)O[C@@H](n3cnc4c(NCc5ccco5)ncnc43)C2)cc1	.	/	.	/	/	/	/	/
NC(=O)c1ccsc1NC(=O)CSc1ccccc1F	.	.	8.2	.	.	.	89	27
CCCNC(=O)C1(C)CCN(C(=O)c2sccc2C)C1 (centres undefined)	.	/	.	/	/	/	/	/
CCCCNC(=O)c1cc(-c2ccc(F)cc2)on1	.	.	32	.	.	.	166	79
CCOc1ccc2[nH]cc(C(=O)N3CCN(C4CCCCC4)CC3)c(=O)c2c1	.	.	.	.	.	.	/	/
Cc1nnc(N2CCC(C(=O)N3CCCCC3)CC2)c2nn(-c3ccc(Cl)cc3)c(C)c12	.	.	.	.	.	.	/	/
CC(C)Cc1cc(-c2ccco2)c(C#N)c(N)n1	.	.	8.2	.	.	.	.	18
O[C@@H]1C[C@H](c2ccccc2)N(CC2CCCCC2)C[C@H]1n1cc(C2CC2)nn1	.	/	.	/	/	/	/	/
COc1ccc2c(COC(=O)c3ccc(C)c(S(=O)(=O)N4CCOCC4)c3)cc(=O)oc2c1	.	/	.	/	/	/	/	/
CC(=O)C[C@@H](O)CC(=O)[C@H]1OC(=O)[C@H](C)CCCCc2ccccc21	.	/	.	/	.	.	/	/
Clc1ccc(C2=Nn3c(Cn4nnc5ccccc54)nnc3SC2)cc1	.	.	.	.	.	.	/	/
Cc1cc2c(cc1C)N(CC(=O)N1CCCC1)C(=O)CC(c1ccccc1)=N2	.	.	7.8	.	.	.	78.4	22.4
CC(C)C1Cc2[nH][nH]c(=O)c2C(C2CC2)O1 (centres undefined)	.	/	/	/	/	/	/	/
Cc1ccc(CCNS(=O)(=O)c2cc3c(cc2Cl)NC(=O)CO3)cc1	.	.	.	.	.	.	/	/

Bioassay records (PubChem)
